A selection: hits, their analogues and other compounds. The true share with any hit is near 3.1%.
MEKK2mut PB1 HTS – MEK5 binding signal on mutant MEKK2 PB1, primary screen, biochemical, multiplex bead flow cytometry, Alexa488-MEK5. Alexa488-MEK5 binding to MEKK2 mutant. percent response, % at 10 µM. 290,000 tested, 0.35% active; in the data active = percent response above about 24%, passing the limit was not always enough
MEKK3 PB1 HTS – modulators of MEKK3-MEK5 PB1 binding, primary screen, biochemical, wildtype MEKK3, multiplex bead flow cytometry, Alexa488-MEK5; bead-based flow cytometry, Alexa488-MEK5 binding to MEKK3; actives lie on both sides; 0 = blocked by unlabeled MEK5, 100 = vehicle; binding response (% of control), % at 10 µM; 290,000 tested, 1.4% active;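 active = binding response more than 3 SD above or below the average of its plate-row segment, actives on both sides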;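 note: Alexa488 bead fluorescence after subtracting the streptavidin-only scavenger bead signal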
MEKK2 WT-MEK5 – modulators of MEK5 binding to wildtype MEKK2, primary screen, biochemical, multiplex bead flow cytometry, Alexa488-MEK5. Mitogen-activated protein kinase kinase kinase 2 (Homo sapiens), Q9Y2U5. binding response (% of control), % at 10 µM. AID 1531, 2009. Alexa488-MEK5 binding to MEKK2 WT; actives lie on both sides. 290,000 tested, 1.1% active; in the data active = binding response below about 67% or above about 130%
Apaf-1 inh – inhibitors of human Apaf-1 apoptosome, primary screen, biochemical, DEVD-Rh110 fluorescence, uHTS. Apoptotic protease-activating factor 1 (Homo sapiens), O14727. reconstituted apoptosome caspase-3 activity. inhibition, % at 20 µM. 330,000 tested, 0.71% active; active = inhibition of at least 40% at 20 µM
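detection = Rh110 fluorescence intensity | test system = biochemical Apaf-1 apoptosome reconstitution | also added = cytochrome c and DEVD-Rh110 substrate | schedule = 30 min plus 50 min, RT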
PREPL inhibitor – PREPL enzyme inhibitors, primary screen, biochemical, fluorescence polarization | recombinant PREPL, fluorescence polarization activity-based probe | 320,000 tested, 0.68% active | inhibition, % at 5.96 µM | Prolyl endopeptidase-like (Homo sapiens), Q4J6C6
UBC13 polyUb – UBC13 polyubiquitin chain formation inhibitors, primary screen, biochemical, TR-FRET, uHTS. Ubiquitin-conjugating enzyme E2 N (Homo sapiens), P61088. inhibition, % at 20 µM. 330,000 tested, 0.47% active. AID 485273, 2010; in the data active = inhibition above about 45%, passing the limit was not always enough
Target sequence (P61088 whole entry, looked up): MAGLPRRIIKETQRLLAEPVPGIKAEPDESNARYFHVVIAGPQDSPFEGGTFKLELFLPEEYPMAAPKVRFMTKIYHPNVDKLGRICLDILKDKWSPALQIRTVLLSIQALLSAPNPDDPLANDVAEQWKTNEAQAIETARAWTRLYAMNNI
MEKK2wt confirm – modulators of MEK5 binding to wildtype MEKK2, confirmation, biochemical, single concentration, multiplex bead flow cytometry. Alexa488-MEK5 binding to MEKK2 WT; actives lie on both sides. shares compounds with MEKK3 PB1 HTS. binding response (% of control), % at 10 µM. 5,900 tested, 2.4% active. AID 1892, 2009; in the data active = binding response below about 16% or above about 210%; inactive = in between
MEKK2mut-MEK5 – mutant MEKK2 PB1-MEK5 binding signal retest – biochemical, single concentration, multiplex bead flow cytometry, confirmation; shares compounds with MEKK3 PB1 HTS; Alexa488-MEK5 binding to MEKK2 mutant; percent response, % at 10 µM; 5,900 tested, 2% active; AID 1893, 2009; in the data active = percent response mostly above about 71%, no sharp cut-off; inactive = mostly below about 38%;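 note: higher means compound restores mutant binding toward wildtype level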
MEKK3-MEK5 inh – MEKK3 wild-type PB1 binding to MEK5, inhibitors, confirmation, biochemical, bead multiplex flow cytometry, single concentration, wildtype; shares compounds with MEKK3 PB1 HTS; Alexa488-MEK5 binding to MEKK3; hits give low values; binding response (% of control), % at 10 µM; 5,900 tested, 1.8% active;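 active = binding response below 72% of control, or above a set upper limit, though filed actives all read lower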;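 note: lower values mean stronger disruption of MEK5 binding to MEKK3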
PREPL inh cf – human PREPL enzyme inhibitors, confirmation, biochemical, fluorescence polarization; shares compounds with PREPL inhibitor; recombinant PREPL, fluorescence polarization activity probe; inhibition, % at 5.96 µM; 2,000 tested, 67% active; AID 2803, 2010
Large screens that a line does not name were inactive (follow-up assays come after a bar, where shown); [ ] = remark or other dose. Cut-off read from the data, not from the text of the source, unless noted: active = inhibition above about 43%; inactive = the rest.

COc1cc2nc(Nc3ccc(C)c(C)c3)nc(N)c2cc1OC	MEKK2mut PB1 HTS 28, MEKK2 WT-MEK5 159, PREPL inhibitor 52 | MEKK2wt confirm inactive | MEKK2mut-MEK5 inactive | MEKK3-MEK5 inh inactive | PREPL inh cf 51
Cc1cccc(NS(=O)(=O)c2cccc(C(=O)NCC(c3ccco3)N(C)C)c2)c1 (centres undefined)	none (no result: MEKK2mut PB1 HTS, MEKK3 PB1 HTS, MEKK2 WT-MEK5)
C#CCOCCOCCOCCNc1nc(N2CCN(C(=O)[C@H](Cc3ccc(O)cc3)n3cc([C@@H](N)C(C)CC)nn3)CC2)nc(N2CCN(C(=O)[C@H](CCCCN)n3cc([C@@H](N)CO)nn3)CC2)n1 (some centres undefined)	none
CCn1c2ccccc2c2cc(CNCc3ccc(OC)cc3OC)ccc21	MEKK2 WT-MEK5 170, PREPL inhibitor 49 | MEKK2wt confirm inactive | MEKK2mut-MEK5 inactive | MEKK3-MEK5 inh inactive | PREPL inh cf 51
COc1ccc(C2=NN(S(C)(=O)=O)C(c3cccs3)C2)cc1OC (centres undefined)	none
CCC(CO)[n+]1c(C)cc(/C=C2\Sc3ccccc3N2Cc2ccccc2)cc1C (centres undefined)	MEKK2 WT-MEK5 63.0[inhibitor], PREPL inhibitor 76.7 (no result: Apaf-1 inh, UBC13 polyUb) | MEKK2wt confirm inactive | MEKK2mut-MEK5 inactive | MEKK3-MEK5 inh inactive | PREPL inh cf 73.0
Cc1cc2cc(CNC(=O)c3ccc(Br)o3)ccc2n1C	MEKK3 PB1 HTS 66.0[inhibitor], MEKK2 WT-MEK5 45.0[inhibitor], PREPL inhibitor 65.2 | MEKK2wt confirm inactive | MEKK2mut-MEK5 inactive | MEKK3-MEK5 inh inactive | PREPL inh cf 65.6
O=C(N/N=C/c1ccc(OCc2ccccc2)cc1)c1cc[n+](Cc2ccccc2)cc1	MEKK2 WT-MEK5 153.0, PREPL inhibitor 52.8 | MEKK2wt confirm inactive | MEKK2mut-MEK5 inactive | MEKK3-MEK5 inh inactive | PREPL inh cf inactive
COC(=O)CCC(=O)OC1(C)C(=O)C=C2C=C(C3CC3)N(CCc3c[nH]c4ccccc34)C=C2C1=O (centres undefined)	MEKK3 PB1 HTS 0.0[inhibitor], MEKK2 WT-MEK5 0.0[inhibitor], PREPL inhibitor 63 | MEKK2wt confirm inactive | MEKK2mut-MEK5 inactive | MEKK3-MEK5 inh inactive | PREPL inh cf 52
C#CCOCCOCCOCCNc1nc(N2CCN(C(=O)[C@H](CCCCN)n3cc([C@@H](N)CO)nn3)CC2)nc(N2CCN(C(=O)[C@H](Cc3cc4ccccc4[nH]3)n3cc([C@@H](N)CC(C)C)nn3)CC2)n1	MEKK2mut PB1 HTS 67.0, MEKK2 WT-MEK5 195.0, PREPL inhibitor 51.5, UBC13 polyUb 99.7 | MEKK2wt confirm inactive | MEKK2mut-MEK5 inactive | MEKK3-MEK5 inh inactive | PREPL inh cf 50.8
O=S(=O)(NC1CCC(NS(=O)(=O)c2c(F)cccc2F)CC1)c1ccc2c(c1)OCCO2 (centres undefined)	none (no result: MEKK2mut PB1 HTS, MEKK3 PB1 HTS, MEKK2 WT-MEK5)

Screening data (PubChem BioAssay)
